Experimental data of several laboratories.
Each line is one published result; the experiments were not run side by side.
TYK2 JH1: Non-receptor tyrosine-protein kinase TYK2, JH1 (TYK2, Homo sapiens, UniProt P29597)
TYK2: Non-receptor tyrosine-protein kinase TYK2 (TYK2, Homo sapiens, UniProt P29597)
TYK2 JH2: Non-receptor tyrosine-protein kinase TYK2, JH2 (TYK2, Homo sapiens, UniProt P29597)

With N[C@H]1CCN(c2nccc(-c3cnn4ncccc34)n2)C1 the remaining signal was 76% (TYK2 JH1; cell-free assay; 1 µM).
The remaining binding of CC(=O)N1CCC(c2ccc(C(=O)NC3=NCCN3)cc2C(F)(F)F)CC1 is reported as 100% (TYK2 JH1; cell-free assay; competition with immobilised ligand; 1 µM).
For CS(=O)(=O)Nc1cccc(-c2csc(NC(=O)CSc3nc4nccnc4c(=O)n3CCc3ccccc3)n2)c1, the inhibition was -1% (TYK2; enzyme activity; inhibitor; 10 µM).
O=C(NCc1ncc(C(F)(F)F)cc1Cl)c1ccc2c(c1)C1(CCS(=O)(=O)CC1)[C@H](C1CC1)N2S(=O)(=O)c1ccc(F)cc1 has a remaining binding of 79% (TYK2 JH2; cell-free assay; competition with immobilised ligand; 1 µM).
With N#CCCc1ccc2c(c1)-c1[nH]c3ccc([N+](=O)[O-])cc3c1CC(=O)N2 the remaining signal was 48.1% (TYK2; cell-free assay; 0.5 µM).
For Cc1cnc(NC2CCOCC2)nc1-n1cnc(C(=O)NC(CN)c2cc(F)cc(Cl)c2)c1 (stereo not shown), the remaining activity was 96% (TYK2; enzyme activity; inhibitor; radiometric; 1 µM).
The remaining binding of CN(CCCC(F)(F)F)c1nccc(-c2cnn3ncccc23)n1 is reported as 100% (TYK2; binding; 1 µM).
The remaining activity of O=C(Nc1cnn(-c2csc(C(=O)NC3COC3)c2)c1)Nc1c(F)cccc1Cl is reported as 89.3% (TYK2; enzyme activity; inhibitor; 5 µM).
CN(c1nccc(-c2cnn3ncccc23)n1)C1CC1 gave a remaining binding of 100% (TYK2; binding; 1 µM).
For CNC(=O)c1cc(Oc2ccc(NC(=O)Nc3ccc(Cl)c(C(F)(F)F)c3)cc2)ccn1, the remaining signal was 98.9% (TYK2; cell-free assay; 0.5 µM).
CC(C)(O)[C@H]1CC[C@H](Nc2ccc3ncc(-c4cccc(C(F)(F)F)c4)n3n2)CC1 has a remaining activity of 73.7% (TYK2; enzyme activity; inhibitor; 1 µM).
With COc1cc2ncnc(Nc3ccc(Oc4ccccc4)c(C)c3C)c2cc1OC the inhibition was -2% (TYK2; enzyme activity; inhibitor; 1 µM).
For O=C1CCc2cc(Nc3cc(OC4CCOCC4)c([N+](=O)[O-])cc3Cl)ccc2N1, the remaining binding was 94% (TYK2 JH2; cell-free assay; competition with immobilised ligand; 1 µM).
COc1cc(Cl)c(C(=O)N[C@@H](CN[C@H]2CC[C@@H](N)CC2)Cc2ccc(C#N)cc2)cc1-c1ccc(CN[C@H](C)c2ccc(C)cc2)o1 gave a remaining activity of 105% (TYK2; enzyme activity; inhibitor; 1 µM).
Nc1nc(Nc2ccc(S(N)(=O)=O)cc2)nn1C(=O)c1c(F)cccc1F gave a remaining signal of 0.878% (TYK2; cell-free assay; 0.5 µM).
For CCOCCn1cc(C(=O)Nc2ccc(-n3nc(-c4cccnc4)cc3C(F)(F)F)cn2)ccc1=O, the remaining binding was 100% (TYK2 JH1; cell-free assay; competition with immobilised ligand; 1 µM).
With CC(C)(C)c1nc2c(s1)c1nc(N)ncc1c1ccc(NS(=O)(=O)c3c(F)cccc3F)c(F)c12 the remaining activity was 92% (TYK2; enzyme activity; inhibitor; radiometric; 1 µM).
Cc1c(C(=O)O)cc(-c2ccc(C3CCNCC3)cc2)c2ccc(-c3ccc(C(F)(F)F)cc3)cc12 has a remaining binding of 100% (TYK2 JH1; binding; competition with immobilised ligand; 1 µM).
With COc1cc2nccc(Oc3ccc(NC(=O)c4c5n(n(-c6ccc(F)cc6)c4=O)CCCC5)cc3)c2cc1OC the inhibition was -28% (TYK2; enzyme activity; inhibitor; 0.1 µM).
With COCCOc1nc(-c2ccc(Cl)nc2)nc2c1CN(C(=O)c1ncn3ccccc13)CC2 the remaining binding was 100% (TYK2 JH1; cell-free assay; competition with immobilised ligand; 0.1 µM).
For Nc1ncnc2occ(-c3ccc(NC(=O)Nc4cc(C(F)(F)F)ccc4F)cc3)c12, the remaining signal was 100% (TYK2 JH2; cell-free assay; inhibitor; 20 µM).
C[C@H]1CCN(c2nccc(-c3cnn4ncccc34)n2)C1 gave a remaining signal of 63% (TYK2 JH1; cell-free assay; 1 µM).
The remaining signal of Oc1cccc(-c2nc(N3CCOCC3)c3oc4ncccc4c3n2)c1 is reported as 73.6% (TYK2; cell-free assay; 0.5 µM).
CN(C)C(=O)Cn1cc(-c2nc(C3(c4ccc(-c5cnc(N)nc5)cc4)CC3)no2)cn1 has a remaining binding of 90% (TYK2 JH2; cell-free assay; competition with immobilised ligand; 1 µM).
The remaining signal of c1cnn2ncc(-c3ccnc(N4CCC45COC5)n3)c2c1 is reported as 64% (TYK2 JH1; cell-free assay; 1 µM).
For CC1=C(C#N)[C@@H](c2ccc3[nH]nc(C)c3c2)C(C#N)=C(c2ccc(Cl)cc2)N1, the remaining binding was 73.1% (TYK2 JH1; cell-free assay; competition with immobilised ligand; 1 µM).
With Cc1cnn2ncc(-c3ccnc(N(C)C)n3)c2c1 the remaining binding was 32% (TYK2; binding; 1 µM).
The inhibition of CCCS(=O)(=O)Nc1ccc(F)c(C(=O)c2c[nH]c3ncc(-c4ccc(Cl)cc4)cc23)c1F is reported as less than 10% (TYK2; enzyme activity; inhibitor; 1 µM).
